Bioassay records deposited in PubChem BioAssay by Broad Institute.
INS-1E ATP HTS: protection of INS-1E cells from cytokine death, primary screen, ATP luminescence, single point; INS-1E cytokine-induced death, 48 h; normalised: neutral wells 0, positive control 100; protection from cytokine-induced ATP loss, % at 10 µM; actives 0.1% (n = 20,000);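 active = mean replicate protection from cytokine-induced ATP loss at least 50% and at least 75% of replicates each reaching 50%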
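Assay system – rat INS-1E insulinoma cell line · Quantity – 8000 cells per well · Buffer or medium – RPMI without phenol red, 5% FBS · Schedule – 48 h co-treatment, 10 min post-lysis read · Technique – luminescent ATP assay (CellTiter-Glo)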
T cruzi HTS: inhibitors of intracellular Trypanosoma cruzi, primary screen, cell-based, plate reader, single point, set 2. intracellular Trypanosoma cruzi in host cells. activity score (inhibition), % at 5.01 µM. actives 4.9% (n = 22,000); in the data active = activity score above about 55%;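 note: parasites and compound incubated about four days before reading; 0% = median of neutral control wells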
YB-1 expr inh: inhibitors of YB-1 gene expression, primary screen, cell-based, fluorescence. actives 0.37% (n = 30,000). delta delta Cp (YB-1 minus CDIP) (no concentration beside the values). U2OS, qRT-PCR YB-1 vs CDIP delta delta Cp, 16 h; stronger effect = higher value; zero = DMSO, each unit about twofold;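 active = delta delta Cp rounded down to an integer at or above 3, about 3 SD of DMSO wells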;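 note: higher means less YB-1 transcript or more CDIP transcript relative to DMSO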
An asterisk follows results filed as active; ? = inconclusive; . = not tested or not shown. Shown is part of a subset that was picked to be rich in hits.

SMILES | INS-1E ATP HTS | T cruzi HTS | YB-1 expr inh
Cc1ccc(S(=O)(=O)Nc2ccc3c(c2)CC(=O)N([C@H](C)CO)C[C@@H](C)[C@H](CN(C)Cc2ccccc2)O3)cc1 | 0 | 67* | -0.019
C[C@@H]1CCCCO[C@H](CN(C)Cc2ccc(C(=O)Nc3ccccc3N)cc2)[C@@H](C)CN([C@H](C)CO)C(=O)c2cc(NS(=O)(=O)c3cccs3)ccc2O1 | 10 | 29 | -0.58
C[C@@H]1CN([C@@H](C)CO)C(=O)c2cc(NC(=O)Nc3ccccc3)ccc2O[C@@H]1CN(C)Cc1ccc(Oc2ccccc2)cc1 | -42 | 13 | 0.042
C[C@@H]1CN([C@@H](C)CO)C(=O)Cc2cc(NS(=O)(=O)c3ccccc3)ccc2O[C@@H]1CN(C)Cc1ccc(Oc2ccccc2)cc1 | -20 | 45 | 0.24
C[C@@H]1CN([C@@H](C)CO)C(=O)c2cc(NS(=O)(=O)c3ccc(F)cc3)ccc2O[C@H]1CN(C)Cc1ccc(C(F)(F)F)cc1 | -13 | 38 | 0.34
C[C@@H]1CN([C@@H](C)CO)C(=O)c2cccc(NC(=O)c3nc4ccccc4s3)c2O[C@H]1CN(C)S(=O)(=O)c1cn(C)cn1 | 8 | 5 | 0.22
Cc1ccc(S(=O)(=O)Nc2ccc3c(c2)C(=O)N([C@H](C)CO)C[C@@H](C)[C@@H](CN(C)Cc2ccc(C(F)(F)F)cc2)O3)cc1 | -27 | 60* | 0.2
COC(=O)CCCCCCC(=O)N/N=C/c1ccc(OCCCN(C)C)cc1 | 9 | 81* | 0.05
C[C@H](CO)N1C[C@H](C)[C@H](CN(C)CC2CCCCC2)Oc2ccc(NC(=O)Nc3ccc(F)cc3)cc2CC1=O | 5 | 42 | -0.26
C[C@@H]1CN([C@H](C)CO)C(=O)c2cccc(NC(=O)c3ccncc3)c2O[C@@H]1CN(C)C(=O)Nc1ccccc1 | 1 | -22 | 0.43
C[C@@H]1CN([C@@H](C)CO)C(=O)c2cc(N(C)C)ccc2O[C@H]1CN(C)Cc1ccc(C(=O)Nc2ccccc2N)cc1 | 3 | 35 | -0.11
CC(C)NC(=O)Nc1ccc2c(c1)CC(=O)N([C@@H](C)CO)C[C@H](C)[C@@H](CN(C)Cc1ccc(C(=O)Nc3ccccc3N)cc1)O2 | -19 | 36 | 0.1
C[C@@H]1CN([C@@H](C)CO)C(=O)c2cc(NS(=O)(=O)c3ccc(F)cc3)ccc2O[C@H]1CN(C)S(=O)(=O)c1cn(C)cn1 | 6 | -1 | -0.23
Cc1ccc(S(=O)(=O)Nc2ccc3c(c2)C(=O)N([C@@H](C)CO)C[C@H](C)[C@H](CN(C)Cc2ccc(Cl)c(Cl)c2)O3)cc1 | . | 14* | -0.15
COc1ccc(S(=O)(=O)N(C)C[C@@H]2Oc3ccc(NC(=O)C4CC4)cc3CC(=O)N([C@H](C)CO)C[C@@H]2C)cc1 | 3 | -18 | 0.27
C[C@@H]1CN([C@H](C)CO)C(=O)c2cc(NC(=O)C3CC3)ccc2O[C@@H]1CN(C)Cc1ccc(C(F)(F)F)cc1 | -6 | -15 | -0.44
C[C@@H]1CN([C@H](C)CO)C(=O)Cc2cc(NC(=O)Nc3ccc4c(c3)OCO4)ccc2O[C@@H]1CN(C)Cc1ccc(Oc2ccccc2)cc1 | -37 | 73* | -0.16
Cc1cc(C(=O)Nc2cccc3c2O[C@@H](CN(C)C(=O)Nc2ccc(F)cc2)[C@@H](C)CN([C@@H](C)CO)C3=O)n(C)n1 | 0 | -23 | 0.33
C[C@@H]1CN([C@@H](C)CO)C(=O)c2cccc(NC(=O)Nc3ccc(C(F)(F)F)cc3)c2O[C@@H]1CN(C)Cc1ccc(Cl)c(Cl)c1 | -31 | 79* | -0.3
C[C@H](CO)N1C[C@H](C)[C@@H](CN(C)CC2CCCCC2)Oc2ccc(NC(=O)C3CCCCC3)cc2C1=O | 0 | -2 | 0.14
C[C@@H]1CN([C@H](C)CO)C(=O)c2cc(NC(=O)NC3CCCCC3)ccc2O[C@@H]1CN(C)S(=O)(=O)c1ccccc1 | 2 | -7 | 0.097
C[C@@H]1CCCCO[C@H](CN(C)CC2CCCCC2)[C@@H](C)CN([C@H](C)CO)C(=O)c2cc(NC(=O)Cc3ccccc3)ccc2O1 | -2 | 15 | -0.068
COc1ccc(NC(=O)Nc2ccc3c(c2)CC(=O)N([C@H](C)CO)C[C@@H](C)[C@H](CN(C)Cc2ccc(Cl)c(Cl)c2)O3)cc1 | -29 | ? | 0.14
C[C@@H]1CN([C@H](C)CO)C(=O)Cc2cc(NC(=O)C3CCCCC3)ccc2O[C@@H]1CN(C)Cc1ccc(Cl)c(Cl)c1 | -78 | 57* | -0.21
C[C@@H]1CN([C@H](C)CO)C(=O)Cc2cc(NS(=O)(=O)c3ccc(F)cc3)ccc2O[C@H]1CN(C)Cc1ccc(Oc2ccccc2)cc1 | -45 | 66* | -0.29
SMILES | INS-1E ATP HTS | T cruzi HTS | YB-1 expr inh
Cc1noc(C)c1S(=O)(=O)Nc1ccc2c(c1)CC(=O)N([C@@H](C)CO)C[C@@H](C)[C@@H](CN(C)Cc1ccc(Cl)c(Cl)c1)O2 | -9 | 61* | 0.24
C[C@@H]1CCCCO[C@H](CN(C)C(=O)Nc2ccc(C(F)(F)F)cc2)[C@@H](C)CN([C@H](C)CO)C(=O)c2cc(NC(=O)Nc3ccc(C(F)(F)F)cc3)ccc2O1 | -23 | 65* | -0.1
COCCOC(=O)N1C(=O)[C@@]2(c3ccccc31)[C@H](c1ccc(OCCO)cc1)N1[C@H](c3ccccc3)[C@H](c3ccccc3)OC(=O)[C@H]1[C@@H]2C(=O)Nc1nc2ccccc2s1 | . | . | -0.44
O=C1c2nc3cc(-c4ccccc4)[nH]n3c(=O)c2CN1C1CCCCC1 | . | . | -0.82
COc1cc(SC)ccc1-c1nc2ccncc2[nH]1 | . | . | 0.71
C[C@@H]1CCCCO[C@H](CN(C)C(=O)Nc2ccccc2)[C@@H](C)CN([C@H](C)CO)C(=O)c2cc(NC(=O)Nc3ccc(F)cc3)ccc2O1 | -8 | 17 | 0.0096
COc1ccc(S(=O)(=O)N(C)C[C@@H]2Oc3c(NC(=O)C4CC4)cccc3C(=O)N([C@@H](C)CO)C[C@H]2C)cc1 | 4 | -9 | -0.16
C[C@H](CO)N1C[C@H](C)[C@H](CN(C)Cc2ccccc2)Oc2ncc(-c3cc4ccccc4o3)cc2C1=O | . | 59* | 0.15
C[C@H]1CN([C@@H](C)CO)C(=O)c2cccc(NC(=O)CCCCCC(=O)Nc3ccccc3N)c2O[C@@H]1CN(C)S(=O)(=O)c1ccc(Cl)cc1 | 2 | 35 | -0.0044
C[C@@H]1CN([C@@H](C)CO)C(=O)c2cccc(NC(=O)CCCCCC(=O)Nc3ccccc3N)c2O[C@H]1CN(C)CC1CCCCC1 | 16 | 74* | -0.49
C[C@H](CO)N1C[C@H](C)[C@@H](CN(C)S(=O)(=O)c2ccc(Cl)cc2)Oc2ccc(NS(=O)(=O)c3ccc(Cl)cc3)cc2C1=O | -5 | 39 | -0.16
C[C@@H]1CN([C@H](C)CO)C(=O)c2cccc(NC(=O)NC3CCCCC3)c2O[C@H]1CN(C)Cc1ccc(Oc2ccccc2)cc1 | -38 | 61* | 0.45
COc1ccc(NC(=O)N(C)C[C@@H]2Oc3ccc(NC(=O)C4CC4)cc3C(=O)N([C@H](C)CO)C[C@H]2C)cc1 | 0 | -2 | 0.32
COc1ccc(CN(C)C[C@@H]2Oc3ccc(NC(=O)Nc4c(C)noc4C)cc3C(=O)N([C@H](C)CO)C[C@@H]2C)cc1 | -5 | 4 | 0.25
C[C@@H]1CN([C@@H](C)CO)C(=O)c2cccc(NS(=O)(=O)c3ccc(F)cc3)c2O[C@@H]1CN(C)Cc1ccc(-c2ccccc2)cc1 | -68 | 66* | 0.52
Cc1ccc(S(=O)(=O)Nc2ccc3c(c2)CC(=O)N([C@@H](C)CO)C[C@H](C)[C@H](CN(C)Cc2ccc(Cl)c(Cl)c2)O3)cc1 | 0 | 19 | -0.05
